Measurements taken from ChEMBL document CHEMBL5126663, “Cellular Stress-Induced Metabolites in Escherichia coli” (J Nat Prod, 2022).
Values belong to the compound of their own block, whether it stands above or below them. Activity calls are given as the source filed them. No cut-off for these calls is given here.

Key:
[1] = Antioxidant activity assessed as DPPH radical scavenging activity incubated for 35 mins under dark condition; format: functional
Summary of the method: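 DMSO stocks (100 mM) added to freshly prepared 0.2 mM DPPH in methanol, two-fold serially diluted, kept dark 35 min, absorbance read at 517 nm. Background absorbance from a parallel methanol-only (no DPPH) plate subtracted. Scavenging % = 100 × (Acontrol−Asample)/Acontrol; n = 3; ascorbic acid positive control.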

[2] = Increase in IL-17A Katushka/IL-10eGFP/Foxp3RFP reporter mouse cell trace violet-labelled CD4+ T cell derived TGF-beta1/IL-6/IL-23-polarized Th17 cell proliferation at 10 to 20 uM measured after 3 days by flow cytomtery; format: toxicity, cell-based; details: th17, 72 h, dose 10-20 µM, time 3 day
Summary of the method: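 Same Th17-polarized, CellTrace Violet-labelled reporter-mouse CD4+ T cells; compound or DMSO added after 1–3 days, then 3 more days culture. Proliferation by flow cytometry as percentage of viable CD4+ cells having undergone 7 or more divisions (CellTrace Violet dilution); n = 4.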

[3] = (§1) Immunomodulatory activity in IL-17A Katushka/IL-10eGFP/Foxp3RFP reporter mouse cell trace violet-labelled CD4+ T cell derived TGF-beta1/IL-6/IL-23-polarized Th17 cells assessed as increase in IL-10 positive cell population at 5 to 20 uM measured after 3 days by flow cytomtery relative to control; format: functional; details: dose 5-20 µM; time 3 day
Summary of the method: (§2)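 Naïve CD4+ T cells from spleen and lymph nodes of 2 triple reporter mice, CellTrace Violet-labelled, polarized in Click's medium with 5% FBS, anti-CD3/anti-CD28, anti-IFNγ, anti-IL-4, IL-23, IL-6 and TGF-β1. Compound or DMSO added after 1–3 days, cultured 3 more days; flow cytometry on viable CD4+ cells (IL-17A Katushka, IL-10 eGFP). Fold change vs DMSO; n = 4.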

[4] = as §1, with “in IL-10/IL-17” for “in IL-10”; format: functional; details: dose 5-20 µM; time 3 day; summary of the method: as §2
[5] = biological target: T1, Aryl hydrocarbon receptor (Homo sapiens, UniProt P35869); test: Agonist activity at AhR in human HT29-Lucia AhR cells measured after 24 hrs by Quanti-luc gold luminescence assay; format: cell-based; details: DDE = dose-dependent effect
T1 sequence (P35869 whole entry): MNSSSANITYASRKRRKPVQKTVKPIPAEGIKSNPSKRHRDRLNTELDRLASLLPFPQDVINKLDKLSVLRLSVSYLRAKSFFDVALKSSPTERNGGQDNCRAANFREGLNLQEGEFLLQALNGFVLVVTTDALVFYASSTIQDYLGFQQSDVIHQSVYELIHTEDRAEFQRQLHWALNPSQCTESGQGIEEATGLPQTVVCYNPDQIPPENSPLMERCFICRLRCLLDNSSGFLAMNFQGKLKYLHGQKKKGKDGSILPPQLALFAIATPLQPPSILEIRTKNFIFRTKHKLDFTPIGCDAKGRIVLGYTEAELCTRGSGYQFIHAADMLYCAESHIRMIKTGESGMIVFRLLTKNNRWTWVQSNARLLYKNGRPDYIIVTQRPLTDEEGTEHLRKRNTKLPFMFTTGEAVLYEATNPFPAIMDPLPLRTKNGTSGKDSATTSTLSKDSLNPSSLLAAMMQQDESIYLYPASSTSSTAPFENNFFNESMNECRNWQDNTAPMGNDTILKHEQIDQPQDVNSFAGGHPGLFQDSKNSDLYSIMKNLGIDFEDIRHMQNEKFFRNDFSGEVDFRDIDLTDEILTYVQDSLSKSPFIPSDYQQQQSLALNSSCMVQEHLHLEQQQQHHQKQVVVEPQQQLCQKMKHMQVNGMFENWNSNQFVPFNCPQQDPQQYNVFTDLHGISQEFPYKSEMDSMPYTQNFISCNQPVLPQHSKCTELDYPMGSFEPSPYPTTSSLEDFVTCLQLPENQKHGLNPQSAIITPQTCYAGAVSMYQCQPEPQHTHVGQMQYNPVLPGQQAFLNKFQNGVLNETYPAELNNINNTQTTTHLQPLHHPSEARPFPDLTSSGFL
Summary of the method: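 HT29-Lucia AhR reporter cells seeded ~50,000 cells/well; ligand or DMSO vehicle added (ITE positive control, unstimulated negative control) for 24 h. Secreted Lucia luciferase in supernatant detected with QUANTI-Luc Gold luminescence. Triplicate; expressed as fold-change relative to DMSO-treated cells.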

Th17 [6] = test: Immunomodulatory activity in IL-17A Katushka/IL-10eGFP/Foxp3RFP reporter mouse cell trace violet-labelled CD4+ T cell derived TGF-beta1/IL-6/IL-23-polarized Th17 cells assessed as increase in IL-10/IL-17 positive cell population at 5 to 20 uM measured after 3 days by flow cytomtery; format: functional, cell-based; details: dose 5-20 µM, time 3.0 day; summary of the method: as §2
Th17 [7] = test: Immunomodulatory activity in IL-17A Katushka/IL-10eGFP/Foxp3RFP reporter mouse cell trace violet-labelled CD4+ T cell derived TGF-beta1/IL-6/IL-23-polarized Th17 cells assessed as increase in IL-17 positive cell population at 5 to 20 uM measured after 3 days by flow cytomtery; format: functional, cell-based; details: dose 5-20 µM, time 3.0 day; summary of the method: as §2

Structure (SMILES): O=c1[nH]c(=O)c2nc(-c3ccccc3)c(=O)n(C[C@H](O)[C@H](O)[C@H](O)CO)c2[nH]1
- Activity [1]: Active

- EC50 [1]: 32 µM
- Activity [5]: Dde
Structure (SMILES): O=c1[nH]c(=O)c2nc(-c3c[nH]c4ccccc34)c(=O)n(C[C@H](O)[C@H](O)[C@H](O)CO)c2[nH]1
- Activity [2]: Non-Toxic
- fold change (FC) [3]: 2
- fold change (FC) [4]: 2

- EC50 [1]: 30 µM
Structure (SMILES): O=C1O[C@H]([C@@H](O)CO)C(O)=C1O [ASCORBIC ACID]
- Activity (Th17 [6]): Active
- Activity (Th17 [7]): Active

Structure (SMILES): O=c1[nH]c(=O)c2nc(-c3ccc(O)cc3)c(=O)n(C[C@H](O)[C@H](O)[C@H](O)CO)c2[nH]1
- Activity [1]: Active
